Bioassay records deposited in PubChem BioAssay by Broad Institute.
An excerpt weighted towards active compounds, which were near 3.4% of everything screened.
SIRT5 inh = SIRT5 desuccinylase inhibitors, primary screen, biochemical, fluorescence imaging, single point, set 5. Purified SirT5, succinyl-peptide AMC, trypsin-coupled fluorescence. inhibition, % at 15 µM. 330,000 compounds, 1.1% hits. AID 652115, 2013; in the data active = inhibition above about 15%; inconclusive = no clear call, values can overlap the other calls
ERAP1 HTS inh = human ERAP1 aminopeptidase inhibitors, primary screen, biochemical, single point, plate reader. Endoplasmic reticulum aminopeptidase 1 (Homo sapiens), Q9NZ08. recombinant ERAP1, Leu-AMC fluorescence, 60 min. inhibition, % at 10.7 µM. 340,000 compounds, 0.15% hits. AID 652197, 2013;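 active = mean replicate inhibition of at least 30%, or all replicates individually reaching that 30% level; inactive = mean below 30% and not every replicate reaching it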
S100A4 MyoIIA = inhibitors of S100A4-myosin IIA peptide binding, primary screen, biochemical, fluorescence polarization, TAMRA-MyoIIA peptide; Protein S100-A4 (Homo sapiens), P26447; inhibition, % at 10.7 µM; 360,000 compounds, 0.14% hits; AID 652163, 2013;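 active = mean inhibition of at least 70% across replicates, with every replicate also reaching that level; inconclusive = mean inhibition reaches 70% but some replicates fall short; inactive = mean inhibition below 70%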
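Test system: S100A4 monomer protein. Medium: HEPES buffer with Ca2+, pH 7.2. Reagent: fluorescent myosin IIA peptide, 5 nM. Compound dosing: single-point compound testing. Timing: 5 min between mix addition and reading. Benchmarks: DMSO neutral and TFP positive wells.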
E-selectin induc = E-selectin induction in HUVECs, primary screen, imaging, HUVEC, immunofluorescence imaging, single point. 260,000 compounds, 0.37% hits. activation, % at 7.58 µM. normalized: neutral wells 0, TNF-alpha wells 100. P16581;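 active = mean E-selectin-positive cell signal at least 10% of the positive control, reached in at least 60% of replicates, without over 20% cell loss; inconclusive = no rule given, readout overlaps actives, possibly toxicity-flagged; inactive = the rest, including those meeting only one limit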
Target sequence (P16581 whole entry, looked up): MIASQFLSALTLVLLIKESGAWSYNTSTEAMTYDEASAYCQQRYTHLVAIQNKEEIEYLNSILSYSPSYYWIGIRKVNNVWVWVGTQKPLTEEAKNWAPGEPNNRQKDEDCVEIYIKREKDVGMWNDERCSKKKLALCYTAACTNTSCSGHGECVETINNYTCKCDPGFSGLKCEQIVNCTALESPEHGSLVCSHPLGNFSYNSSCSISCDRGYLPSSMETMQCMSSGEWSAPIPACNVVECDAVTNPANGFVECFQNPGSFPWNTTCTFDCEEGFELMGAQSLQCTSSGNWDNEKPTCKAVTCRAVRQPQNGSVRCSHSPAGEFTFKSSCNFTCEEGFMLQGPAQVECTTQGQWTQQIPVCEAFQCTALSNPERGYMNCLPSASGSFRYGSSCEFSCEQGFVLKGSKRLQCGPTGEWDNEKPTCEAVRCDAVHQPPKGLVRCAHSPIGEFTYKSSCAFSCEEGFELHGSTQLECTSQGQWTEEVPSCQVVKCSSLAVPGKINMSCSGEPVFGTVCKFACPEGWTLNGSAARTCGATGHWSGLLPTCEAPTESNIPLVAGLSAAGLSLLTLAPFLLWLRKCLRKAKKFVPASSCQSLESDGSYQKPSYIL
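Material: HUVEC primary endothelial cells; Amount: 3,000 cells per well; Dosing: single concentration; Medium: EGM-2 growth medium on 0.1% gelatin-coated wells; Read-out basis: percent E-selectin-positive cells; Signal: immunofluorescence imaging; Control set: TNF-alpha, DMSO.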
Ecoli rRNA inh = reduced GFP signal of wild-type E. coli, primary screen, bacterial rRNA inhibitor project, GFP/RFP fluorescence, OD600, single point; AID 720706, 2013; 350,000 compounds, 1.6% hits; E. coli WT GFP vs humanized-ribosome RFP mutants, 24 h; stronger effect = lower value; DMSO median 0, no signal -100; GFP signal change (wild-type ribosome), % (no concentration beside the values);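 active = significant combined selectivity score with lowered wild-type GFP, culture density cut under 30%, mutant RFP and density less affected; inactive = any of these conditions unmet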
MLL AF4-AF9 inh = inhibitors of AF4 peptide binding to AF9, primary screen, biochemical, AlphaScreen, biotin-AF4 peptide, FLAG-AF9, single point; Protein AF-9 (Homo sapiens), P42568; inhibition, % at 10 µM; AID 651704, 2012; 350,000 compounds, 0.47% hits;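 active = every replicate reaching a set inhibition limit, whatever the replicate mean, cut at about 25% in these data; inconclusive = mean inhibition reaches that limit but some replicates miss it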
A number is an active result; i = inactive; ? = inconclusive; nt = no result given; ! = not active in a repeat.

SMILES | SIRT5 inh | ERAP1 HTS inh | S100A4 MyoIIA | E-selectin induc | Ecoli rRNA inh | MLL AF4-AF9 inh
Cc1ccccc1-c1cnn(-c2cccc([N+](=O)[O-])c2)c1N | i | i | i | nt | -46.0 | i
O=C(O)CSc1nc2ccccc2n1Cc1ccccc1 | i | i | i | i | i | i
O=C([C@@H]1[C@@H](CO)[C@@H]2Cn3c(ccc(-c4ccccc4)c3=O)[C@@H]2N1CCC(F)(F)F)N1CCOCC1 | i | i | i | i | i | i
C[C@H](CO)N1C[C@H](C)[C@H](CN(C)C(=O)NC2CCCCC2)Oc2ccc(NC(=O)CCCCCC(=O)Nc3ccccc3N)cc2C1=O | nt | nt | nt | i | i | nt
CCOC(=O)C1=C(C)Nc2ccccc2N=C1NC(=O)C(c1ccccc1)c1ccccc1 | i | i | i | i | -21 | i
CN(C)C(=O)C[C@@H]1CC[C@@H]2[C@H](COC[C@H](O)CN2C(=O)c2ccncc2)O1 | i | i | i | i | i | i
COc1cccc(CN2CC3(C2)CN(C(=O)C2CC2)[C@H](CO)c2c3c3ccc(OC)cc3n2C)c1 | nt | nt | nt | i | i | 27
C[C@H](CO)N1C[C@H](C)[C@@H](CN(C)Cc2ccccc2)Oc2c(NC(=O)C3CC3)cccc2C1=O | i | i | i | 102! | i | i
O=C(NCc1ccccn1)c1ccc([N+](=O)[O-])cc1 | i | i | i | nt | i | i
COc1ccc(CNC(NC(=O)c2ccccc2)(C(F)(F)F)C(F)(F)F)cc1 | i | i | i | i | -18.9 | i
Cc1ccc(CC2C(=O)N(c3ccccc3)C(=O)C2C)cc1 (centres undefined) | i | i | i | nt | i | i
CCNc1nc(NCC)nc(-n2nc(C)cc2C)n1 | i | i | i | nt | -42.5 | i
COC(=O)CCN(Cc1ccccc1)S(=O)(=O)c1ccccc1Br | i | i | i | i | i | i
C[C@H]1CN([C@@H](C)CO)C(=O)c2cc(NS(=O)(=O)c3cccs3)ccc2O[C@@H]1CN(C)Cc1ccc(C(F)(F)F)cc1 | i | i | i | i | i | i
Cc1ccc(S(=O)(=O)Nc2ccc3c(c2)CC(=O)N([C@H](C)CO)C[C@H](C)[C@@H](CN(C)S(=O)(=O)c2cccs2)O3)cc1 | i | i | i | i | i | i
COc1cc(O)c(C(CCN2CCCC2)c2ccc(N(C)C)cc2)c(OC)c1 (centres undefined) | nt | nt | i | i | i | 39.0
C[C@@H]1CN([C@H](C)CO)C(=O)CCCn2nncc2CO[C@H]1CN(C)Cc1cccnc1 | 17! | i | i | i | i | i
CCCC(=O)N1CC2(CN(C(=O)CC3CC3)C2)c2c(n(C)c3cc(OC)ccc23)[C@@H]1CO | i | i | i | i | i | i
O=C(CCNS(=O)(=O)c1ccc(Br)s1)NC1CCCC1 | 20 | i | i | nt | i | nt
COc1ccc(NC(=O)N[C@H]2CC[C@H](CC(=O)NC3CCC3)O[C@H]2CO)cc1 | i | i | i | i | i | i
CCOCCCNC(=O)c1ccc2c(c1)N=C(CC)c1cc(Br)ccc1S2 | 17 | i | i | nt | i | i
O=C(c1ccc([N+](=O)[O-])cc1)N(c1ccccn1)c1ccccn1 | 20 | i | i | nt | i | i
NCCNC(=O)c1c(NC(=O)c2ccccc2)sc2c1CCCC2 | i | i | i | nt | -22 | i
C=CC[C@@]1(C(=O)N2CCOCC2)N=C(c2ccc(OCCCO)cc2)O[C@@H]1c1ccccc1 | i | i | i | nt | nt | i
COc1ccc(S(=O)(=O)N(C)C[C@@H]2OCc3ccccc3-c3c(n(C)c4ccccc34)C(=O)N([C@H](C)CO)C[C@H]2C)cc1 | 16 | i | i | i | i | i
SMILES | SIRT5 inh | ERAP1 HTS inh | S100A4 MyoIIA | E-selectin induc | Ecoli rRNA inh | MLL AF4-AF9 inh
COC(=O)c1ccc(N2CCc3ccccc32)c([N+](=O)[O-])c1 | i | i | i | i | i | 33
CN(C)CCCN(C(=O)c1ccco1)c1nc2ccc(F)cc2s1 | 18.6 | i | i | nt | i | i
COCC(=O)Nc1c(C(=O)Nc2ccc3c(c2)OCCO3)oc2ccccc12 | i | i | i | i | i | i
Nc1c(C(=O)NCc2ccco2)c2nc3ccccc3nc2n1CCc1ccccc1 | i | i | i | nt | -28.1 | i
COCC(=O)N1[C@@H](CO)[C@H](c2ccc(-c3ccccc3)cc2)C12CN(C(C)=O)C2 | i | i | i | i | i | i
COc1ccccc1CN1[C@@H](CO)[C@@H]2c3ccccc3N(C(=O)c3cccnc3)C[C@@H]21 | i | i | i | i | i | 44
CCc1ccc(CN(C)C(=O)C2CCC(=O)N(Cc3ccccn3)C2)cc1 (centres undefined) | 31 | i | i | i | i | i
O=C(N/N=C/c1c[nH]c2ccccc12)c1ccccc1 | 100 | i | i | nt | i | i
C[C@@H]1CCCCO[C@H](CN(C)S(=O)(=O)c2ccc(Cl)cc2)[C@H](C)CN([C@H](C)CO)C(=O)c2cc(NS(=O)(=O)c3ccc(Cl)cc3)ccc2O1 | nt | nt | nt | i | i | nt
Cc1noc(C)c1NC(=O)N(C)C[C@H]1OCCCC[C@@H](C)Oc2ccc(NS(=O)(=O)c3c(C)noc3C)cc2C(=O)N([C@H](C)CO)C[C@@H]1C | 28 | i | i | i | i | i
Cc1cc2c(NC(=O)Nc3ccc(C(C)(C)C)cc3)cccc2nn1 | i | i | i | i | -32.5 | i
CCCCC1=CC2=C(c3ccco3)C(=O)C(C)(OC(=O)c3ccc(OC)cc3)C(=O)C2=CN1CCCOC(C)C (centres undefined) | 33.9 | i | i | i | i | nt
CC(C)c1cn(CC[C@@H]2CC[C@H](NS(=O)(=O)c3ccccc3)[C@@H](CO)O2)nn1 | i | i | i | i | i | i
C=C1c2cccc(O)c2C(O)=C2C(=O)[C@]3(O)C(O)=C(C(N)=O)C(=O)[C@@H](N(C)C)[C@@H]3[C@@H](O)[C@H]12 | nt | 35.4 | i | nt | nt | i
